Measurements reported in ChEMBL document CHEMBL3862011, “Neuroprotective effects of benzyloxy substituted small molecule monoamine oxidase B inhibitors in Parkinson's disease” (Bioorg Med Chem, 2016).
pIC50: −log10 of the molar value.

Target: T1, Amine oxidase [flavin-containing] A (Homo sapiens, UniProt P21397)
T1 sequence (P21397 whole entry): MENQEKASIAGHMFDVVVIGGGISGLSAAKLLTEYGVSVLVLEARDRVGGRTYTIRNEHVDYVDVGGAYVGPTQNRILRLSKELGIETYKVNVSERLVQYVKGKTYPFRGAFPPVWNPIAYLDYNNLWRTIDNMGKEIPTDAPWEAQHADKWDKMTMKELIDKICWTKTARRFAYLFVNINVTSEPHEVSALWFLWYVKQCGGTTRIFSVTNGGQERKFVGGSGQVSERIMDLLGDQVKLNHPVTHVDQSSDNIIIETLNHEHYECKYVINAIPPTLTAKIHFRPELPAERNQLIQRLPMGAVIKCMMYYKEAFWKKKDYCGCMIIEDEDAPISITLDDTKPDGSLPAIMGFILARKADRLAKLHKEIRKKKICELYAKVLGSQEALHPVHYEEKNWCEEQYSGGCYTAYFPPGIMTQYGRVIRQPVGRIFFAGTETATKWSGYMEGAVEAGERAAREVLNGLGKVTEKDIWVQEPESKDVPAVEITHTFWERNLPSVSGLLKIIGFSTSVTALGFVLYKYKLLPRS
Test: not given
Details: not given
O=C1OCc2cc(OCc3ccc(Cl)cc3)ccc21 showed a pIC50 of 5.44. O=c1ccoc2cc(OCc3ccc(C(F)(F)F)cc3)ccc12 gave a pIC50 of 4.72. O=C1CCCc2cc(OCc3ccc(Cl)cc3)ccc21 gave a pIC50 of 6.47. O=c1ccoc2ccc(OCc3ccc(F)cc3)cc12 gave a pIC50 of 4.87. For CC1(C)CC(=O)c2ccc(OCc3ccc(Cl)cc3)cc2O1, the pIC50 was < 4.00. In the case of CC(=O)c1ccc(OCc2ccc(Cl)cc2)cc1F, the pIC50 was 4.05. With CC(=O)c1ccc(OCc2cccc(Cl)c2)cc1 the pIC50 was 4.05. O=C1CCc2ccc(OCc3cccc(Br)c3)cc2N1 showed a pIC50 of 4.31. With CC(=O)c1ccc(OCc2cccc(F)c2)cc1F the pIC50 was < 4.00. For O=C1OCc2cc(OCc3ccc(F)cc3)ccc21, the pIC50 was 5.88. With CC(=O)c1cccc(OCc2ccc(Br)cc2)c1 the pIC50 was 4.27. Compound CC(=O)c1ccc(OCc2ccc(Cl)cc2)cc1O has a pIC50 of 4.60. With CC(=O)c1ccc(OCc2ccc(F)cc2)cc1O the pIC50 was 4.36. For O=C1CCc2ccc(OCc3cccc(Cl)c3)cc2N1, the pIC50 was < 4.00. O=c1ccoc2cc(OCc3ccc(F)cc3)ccc12 showed a pIC50 of 4.73.

Target: T1, Amine oxidase [flavin-containing] A
Test: Inhibition of recombinant human MAO-A using kynuramine as substrate assessed as decrease in 4-hydroxyquinoline production incubated for 20 mins by fluorescence spectrophotometry
Details: not given
CC(=O)c1ccc(OCc2ccc(F)cc2)cc1O showed a pIC50 of 5.43.

Test system: not listed separately
Test: in vitro
Details: PAMPA
In the case of O=C1CCc2ccc(OCc3cccc(Br)c3)cc2N1, the Papp at 16 h, 100 ug/ml was 8.89 ×10⁻⁶ cm/s. For CC(=O)c1ccc(OCc2ccc(Cl)cc2)cc1O, the Papp at 16 h, 100 ug/ml was 12.7 ×10⁻⁶ cm/s. In the case of CC(=O)c1ccc(OCc2ccc(F)cc2)cc1O, the Papp at 16 h, 100 ug/ml was 13.5 ×10⁻⁶ cm/s.

Test system: not listed separately
Test: Cytotoxicity against rat PC12 cells assessed as cell survival at 20 uM after 72 hrs by MTT assay relative to control
Type: toxicity, PC-12
Details: read-out: Survival
For O=C1OCc2cc(OCc3ccc(Cl)cc3)ccc21, the viability at 72 h, 20 µM was 85.7%. Work on O=c1ccoc2cc(OCc3ccc(C(F)(F)F)cc3)ccc12 yielded a viability at 72 h, 20 µM of 110%. Compound O=C1CCCc2cc(OCc3ccc(Cl)cc3)ccc21 has a viability at 72 h, 20 µM of 129%. O=c1ccoc2ccc(OCc3ccc(F)cc3)cc12 gave a viability at 72 h, 20 µM of 109%. CC1(C)CC(=O)c2ccc(OCc3ccc(Cl)cc3)cc2O1 showed a viability at 72 h, 20 µM of 109%. For CC(=O)c1ccc(OCc2ccc(Cl)cc2)cc1F, the viability at 72 h, 20 µM was 113%. In the case of CC(=O)c1ccc(OCc2cccc(Cl)c2)cc1, the viability at 72 h, 20 µM was 116%. Work on O=C1CCc2ccc(OCc3cccc(Br)c3)cc2N1 yielded a viability at 72 h, 20 µM of 108%. Work on CC(=O)c1ccc(OCc2cccc(F)c2)cc1F yielded a viability at 72 h, 20 µM of 119%. In the case of O=C1OCc2cc(OCc3ccc(F)cc3)ccc21, the viability at 72 h, 20 µM was 89.7%. With CC(=O)c1cccc(OCc2ccc(Br)cc2)c1 the viability at 72 h, 20 µM was 107%. CC(=O)c1ccc(OCc2ccc(Cl)cc2)cc1O gave a viability at 72 h, 20 µM of 126%. In the case of CC(=O)c1ccc(OCc2ccc(F)cc2)cc1O, the viability at 72 h, 20 µM was 109%. Work on O=C1CCc2ccc(OCc3cccc(Cl)c3)cc2N1 yielded a viability at 72 h, 20 µM of 97.2%. Compound O=c1ccoc2cc(OCc3ccc(F)cc3)ccc12 has a viability at 72 h, 20 µM of 119%.

Test system: not listed separately
Test: Neuroprotective activity against 6-OHDA-induced toxicity in rat PC12 cells assessed as cell survival at 20 uM preincubated for 24 hrs followed by 6-OHDA addition measured after 24 hrs by MTT assay relative to control
Type: functional
Details: PC-12, read-out: Survival
How it was run: (§1)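 PC12 cells seeded 5×10^3/well, after 24 h given compound at 20 μM for 24 h at 37 °C, then exposed to 6-OHDA (40 μM) or rotenone (1 μM) for 24 h. […] Mean ± SEM of three independent experiments.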
O=C1OCc2cc(OCc3ccc(Cl)cc3)ccc21 gave a viability at 20 µM of 137%. Compound O=c1ccoc2cc(OCc3ccc(C(F)(F)F)cc3)ccc12 has a viability at 20 µM of 123%. For O=C1CCCc2cc(OCc3ccc(Cl)cc3)ccc21, the viability at 20 µM was 127%. O=c1ccoc2ccc(OCc3ccc(F)cc3)cc12 showed a viability at 20 µM of 115%. With CC1(C)CC(=O)c2ccc(OCc3ccc(Cl)cc3)cc2O1 the viability at 20 µM was 143%. In the case of CC(=O)c1ccc(OCc2ccc(Cl)cc2)cc1F, the viability at 20 µM was 142%. CC(=O)c1ccc(OCc2cccc(Cl)c2)cc1 showed a viability at 20 µM of 123%. With O=C1CCc2ccc(OCc3cccc(Br)c3)cc2N1 the viability at 20 µM was 112%. CC(=O)c1ccc(OCc2cccc(F)c2)cc1F showed a viability at 20 µM of 116%. In the case of O=C1OCc2cc(OCc3ccc(F)cc3)ccc21, the viability at 20 µM was 116%. With CC(=O)c1cccc(OCc2ccc(Br)cc2)c1 the viability at 20 µM was 109%. For CC(=O)c1ccc(OCc2ccc(Cl)cc2)cc1O, the viability at 20 µM was 144%. In the case of CC(=O)c1ccc(OCc2ccc(F)cc2)cc1O, the viability at 20 µM was 144%. Work on O=C1CCc2ccc(OCc3cccc(Cl)c3)cc2N1 yielded a viability at 20 µM of 121%. O=c1ccoc2cc(OCc3ccc(F)cc3)ccc12 showed a viability at 20 µM of 124%.

Test system: not listed separately
Test: Cytotoxicity against rat PC12 cells assessed as cell survival at 100 uM after 24 hrs by MTT assay relative to control
Type: toxicity, PC-12
Details: read-out: Survival
Work on O=C1OCc2cc(OCc3ccc(Cl)cc3)ccc21 yielded a viability at 24 h, 100 µM of 86.7%. In the case of O=c1ccoc2cc(OCc3ccc(C(F)(F)F)cc3)ccc12, the viability at 24 h, 100 µM was 81.2%. O=C1CCCc2cc(OCc3ccc(Cl)cc3)ccc21 gave a viability at 24 h, 100 µM of 91.2%. In the case of O=c1ccoc2ccc(OCc3ccc(F)cc3)cc12, the viability at 24 h, 100 µM was 85.2%. Compound CC1(C)CC(=O)c2ccc(OCc3ccc(Cl)cc3)cc2O1 has a viability at 24 h, 100 µM of 110%. For CC(=O)c1ccc(OCc2ccc(Cl)cc2)cc1F, the viability at 24 h, 100 µM was 105%. For CC(=O)c1ccc(OCc2cccc(Cl)c2)cc1, the viability at 24 h, 100 µM was 118%. In the case of O=C1CCc2ccc(OCc3cccc(Br)c3)cc2N1, the viability at 24 h, 100 µM was 80.2%. CC(=O)c1ccc(OCc2cccc(F)c2)cc1F showed a viability at 24 h, 100 µM of 118%. Work on O=C1OCc2cc(OCc3ccc(F)cc3)ccc21 yielded a viability at 24 h, 100 µM of 64.9%. Compound CC(=O)c1cccc(OCc2ccc(Br)cc2)c1 has a viability at 24 h, 100 µM of 122%. With CC(=O)c1ccc(OCc2ccc(Cl)cc2)cc1O the viability at 24 h, 100 µM was 109%. For CC(=O)c1ccc(OCc2ccc(F)cc2)cc1O, the viability at 24 h, 100 µM was 101%. Work on O=C1CCc2ccc(OCc3cccc(Cl)c3)cc2N1 yielded a viability at 24 h, 100 µM of 76.1%. Compound O=c1ccoc2cc(OCc3ccc(F)cc3)ccc12 has a viability at 24 h, 100 µM of 72.9%.

Test system: not listed separately
Test: Neuroprotective activity against rotenone-induced toxicity in rat PC12 cells assessed as cell survival at 20 uM preincubated for 24 hrs followed by rotenone addition measured after 24 hrs by MTT assay relative to control
Type: functional
Details: PC-12, read-out: Survival
How it was run: as §1
For O=C1OCc2cc(OCc3ccc(Cl)cc3)ccc21, the viability at 20 µM was 113%. Compound O=c1ccoc2cc(OCc3ccc(C(F)(F)F)cc3)ccc12 has a viability at 20 µM of 110%. Work on O=C1CCCc2cc(OCc3ccc(Cl)cc3)ccc21 yielded a viability at 20 µM of 110%. Work on O=c1ccoc2ccc(OCc3ccc(F)cc3)cc12 yielded a viability at 20 µM of 106%. Compound CC1(C)CC(=O)c2ccc(OCc3ccc(Cl)cc3)cc2O1 has a viability at 20 µM of 108%. Compound CC(=O)c1ccc(OCc2ccc(Cl)cc2)cc1F has a viability at 20 µM of 101%. CC(=O)c1ccc(OCc2cccc(Cl)c2)cc1 gave a viability at 20 µM of 95.8%. In the case of O=C1CCc2ccc(OCc3cccc(Br)c3)cc2N1, the viability at 20 µM was 134%. CC(=O)c1ccc(OCc2cccc(F)c2)cc1F showed a viability at 20 µM of 109%. Compound O=C1OCc2cc(OCc3ccc(F)cc3)ccc21 has a viability at 20 µM of 114%. CC(=O)c1cccc(OCc2ccc(Br)cc2)c1 gave a viability at 20 µM of 105%. CC(=O)c1ccc(OCc2ccc(Cl)cc2)cc1O showed a viability at 20 µM of 105%. Work on CC(=O)c1ccc(OCc2ccc(F)cc2)cc1O yielded a viability at 20 µM of 98.3%. Work on O=C1CCc2ccc(OCc3cccc(Cl)c3)cc2N1 yielded a viability at 20 µM of 110%. O=c1ccoc2cc(OCc3ccc(F)cc3)ccc12 gave a viability at 20 µM of 115%.
